Assay results taken from publication PMC12376074 (Toxicology in vitro : an international journal published in …, 2019).
pIC50: −log10 of the molar value. Like-named read-outs stand apart in the source and are kept apart here. Blank lines part the entries; values can stand above or below the compound they belong to.

Key:
[1] = system: phosphorylation of p38, JNK, and ERK1/2; assay: Western blot of MAPK phosphorylation in HepG2 cells; assay type: cell-based, human; details: 48 h
[2] = MTT cell viability assay, CYP1A1 cells; assay type: cell-based; details: human, HepG2 cells overexpressing CYP1A1
cleaved caspase-3 = assay: Western blot of cleaved caspase-3 in HepG2 cells; assay type: cell-based, human; details: 48 h
HepG2 cells [3] = assay: Caspase-3/7 activity measurement; assay type: cell-based, human; details: 0.1 IC50, 0.5 IC50 and IC50, 48 h
[4] = MTT cell viability assay, CYP2C8 cells; assay type: cell-based; details: human, HepG2 cells overexpressing CYP2C8, IC50, CYP2C8 overexpressing cells, ADQ 1.56–50 μM
[5] = MTT cell viability assay, CYP3A5 cells; assay type: cell-based; details: human, HepG2 cells overexpressing CYP3A5
Bcl-2, Mcl-1, Bax = assay: Western blot of Bcl-2 family proteins in HepG2 cells; assay type: cell-based, human; details: 48 h
[6] = MTT cell viability assay, CYP1A2 cells; assay type: cell-based; details: human, HepG2 cells overexpressing CYP1A2
[7] = MTT cell viability assay, CYP1B1 cells; assay type: cell-based; details: human, HepG2 cells overexpressing human CYP1B1
[8] = MTT cell viability assay, CYP2C19 cells; assay type: cell-based; details: human, HepG2 cells overexpressing CYP2C19
[9] = MTT cell viability assay, CYP vector cells; assay type: cell-based; details: human, HepG2/CYP vector cells (empty-vector control), ADQ 1.56–50 μM
HepG2 cells [10] = assay: MTT cell viability assay; assay type: cell-based, human; details: read-out: IC50 on cell growth
[11] = MTT cell viability assay, CYP3A4 cells; assay type: cell-based; details: human, HepG2 cells overexpressing CYP3A4, IC50, CYP3A4 overexpressing cells
HepG2 cells [12] = assay: LDH release assay; assay type: cell-based, human; details: 48 h, concentrations above the 0.5 IC50
[13] = cited from earlier work
CYP3A4 = assay: Western blot of CYP3A4 expression; assay type: cell-based, human; details: 30 μM, CYP3A4 overexpressing cells, 48 h
How it was run: (§1)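 HepG2 cells overexpressing CYP2C8 or CYP3A4 were co-incubated 48 h with test compound, with or without 30 μM rifampicin or ketoconazole. RIPA lysates (protease inhibitors, 30 min on ice, 12,000g) were BCA-quantified, and 20–60 μg protein was run on 10% SDS-PAGE and blotted to PVDF. Blots were probed with goat polyclonal anti-CYP2C8 or mouse monoclonal anti-CYP3A4, detected by ECL, and quantified against β-actin.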

[14] = system: HepG2 cells overexpressing CYP3A4; assay: Toxicity of CYP inhibitor to CYP3A4 cells; assay type: cell-based, human; details: 30 μM
CYP2C8 = assay: Western blot of CYP2C8 expression; assay type: cell-based, human; details: 30 μM, CYP2C8 overexpressing cells, 48 h
How it was run: as §1

[15] = system: HepG2 cells overexpressing CYP2C8; assay: Toxicity of CYP inhibitor to CYP2C8 cells; assay type: cell-based, human; details: 30 μM

pIC50 (HepG2 cells [10]; Homo sapiens, HepG2, 48 h): 4.76
SMILES: CCN(CC)Cc1cc(Nc2ccnc3cc(Cl)ccc23)ccc1O [ADQ, Amodiaquine]
phosphorylation of p38, JNK, and ERK1/2 [1]: no change
IC50 at 48 h [2]: 26.4 µM
expression level of cleaved caspase-3 (cleaved caspase-3): increase
caspase-3/7 activity (HepG2 cells [3]): increased the activity of caspase-3/7 in a concentration-dependent manner
IC50 at 48 h [4]: 11.7 µM
IC50 at 48 h [5]: 17.1 µM
expression level of pro-apoptotic member Bax (Bcl-2, Mcl-1, Bax): increased
expression levels of anti-apoptotic members Bcl-2 and Mcl-1 (Bcl-2, Mcl-1, Bax): decreased
IC50 at 48 h [6]: 18.7 µM
IC50 at 48 h [7]: 25.7 µM
IC50 at 48 h [8]: 17.3 µM
IC50 at 48 h [9]: 17.1 µM
IC50 at 48 h ([11]; ADQ 1.56–50 μM): 14 µM
IC50 at 48 h ([11]; ADQ 3.13–50 μM, no CYP inhibitor): 14.8 µM

LDH release relative to vehicle control (HepG2 cells [12]): > 4 fold
pIC50 (HepG2 cells [10]; HepG2 cells, 1.56–50 μM, 48 h, MTT): 4.82
SMILES: CCNCc1cc(Nc2ccnc3cc(Cl)ccc23)ccc1O [NADQ, N-desethylamodiaquine]
phosphorylation of p38, JNK, and ERK1/2 [1]: markedly increased
expression level of cleaved caspase-3 (cleaved caspase-3): increase
caspase-3/7 activity (HepG2 cells [3]): increased the activity of caspase-3/7 in a concentration-dependent manner
expression level of pro-apoptotic member Bax (Bcl-2, Mcl-1, Bax): no change
expression levels of anti-apoptotic members Bcl-2 and Mcl-1 (Bcl-2, Mcl-1, Bax): no change
half-life (t1/2) of NADQ relative to ADQ (longer) ([13]; after oral administration of ADQ, ref Laurent et al., 1993, Scarsi et al., 2014): 20- to 50 fold
Cmax of NADQ in vivo relative to ADQ (higher) ([13]; in vivo, ref Lai et al., 2009): > 20 fold

SMILES: CC(=O)N1CCN(c2ccc(OCC3COC(Cn4ccnc4)(c4ccc(Cl)cc4Cl)O3)cc2)CC1 (stereo not shown) [ketoconazole]
expression level of CYP3A4 (CYP3A4): markedly reduced
toxicity of the CYP inhibitor to cells [14]: not toxic

expression level of CYP2C8 (CYP2C8): markedly reduced
SMILES: CO[C@H]1/C=C/O[C@@]2(C)Oc3c(C)c(O)c4c(O)c(c(/C=N/N5CCN(C)CC5)c(O)c4c3C2=O)NC(=O)/C(C)=C\C=C\[C@H](C)[C@H](O)[C@@H](C)[C@@H](O)[C@@H](C)[C@H](OC(C)=O)[C@@H]1C [rifampicin]
toxicity of the CYP inhibitor to cells [15]: not toxic
